What was measured:
[1] = system: SNB-75; experiment: Growth inhibition of human SNB75 cells at 10 uM after 48 hrs by SRB assay; values are per cent of control; conditions: SNB-75, 48 h
[2] = system: Malme-3M; experiment: Growth inhibition of human MALME-3M cells after 48 hrs by SRB assay; type: functional
In short: (§1)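 NCI five-dose assay against the ~60-cell-line panel (nine cancer types). Tenfold dilutions from 10−4 to 10−8 M were used with continuous 48-h exposure and SRB absorbance readout. Percent growth was computed from time-zero, control and treated absorbances. GI50 is the concentration giving 50% lower net protein increase than controls. Values not reached are reported as beyond the tested range.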

[3] = system: OVCAR-3; experiment: Growth inhibition of human OVCAR3 cells at 10 uM after 48 hrs by SRB assay; values are per cent of control; conditions: OVCAR-3, 48 h
[4] = Growth inhibition of human SF539 cells after 48 hrs by SRB assay; type: functional; conditions: SF-539, 48 h
In short: as §1

[5] = Acute toxicity in ip dosed white mouse; type: organism-based; conditions: in vivo
In short: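 White male mice, 23-25 g, dosed intraperitoneally with compound dissolved in 0.9% NaCl saline plus 1-2 drops Polysorbate 80 (Tween-80). Solutions prepared immediately before use. Doses ranged 100-1000 mg/kg, testing 4 or 5 doses with 6 animals per dose. LD50 derived by the Litchfield-Wilcoxon method.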

[6] = Growth inhibition of human UO31 cells after 48 hrs by SRB assay; type: functional; conditions: UO-31, 48 h
In short: (§2)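 NCI ~60-cell-line five-dose screen. Cells were preincubated 24-48 h, then given compound at 10-fold dilutions from 10^-4 to 10^-8 M with 48 h continuous exposure. SRB protein stain was read by absorbance at time zero, in untreated control and with drug. GI50 was derived from [(Ti-Tz)/(C-Tz)]x100=50, TGI from Ti=Tz, and LC50 from [(Ti-Tz)/Tz]x100=-50.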

[7] = system: SNB-75; experiment: Growth inhibition of human SNB75 cells after 48 hrs by SRB assay; type: functional; conditions: SNB-75, 48 h
In short: as §1

[8] = Growth inhibition of human SF539 cells at 10 uM after 48 hrs by SRB assay; values are per cent of control; conditions: SF-539, 48 h
[9] = system: Trypanosoma brucei brucei; experiment: Antitrypanosomal activity against bloodstream form of Trypanosoma brucei brucei strain 90-13 assessed as inhibition of parasite growth at 10 ug/ml after 72 hrs by resazurin reduction test; type: functional; conditions: strain 90-13, 72 h
In short: (§3)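 Trypanosoma brucei brucei 90-13 bloodstream forms, grown in HMI9 with 10% FCS at 37 °C under 5% CO2. Log-phase parasites were seeded at 10^5 cells/mL with or without inhibitor, with stocks prepared in DMSO. After 72 h, resazurin was added and fluorescence was read at 530/590 nm after a further 4 h. Percent growth inhibition was calculated versus drug-free parasites, with DMSO as control.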

[10] = system: U-251; experiment: Growth inhibition of human U251 cells after 48 hrs by SRB assay; type: functional; conditions: U-251, 48 h
In short: as §2

[11] = Growth inhibition of human UO31 cells at 10 uM after 48 hrs by SRB assay; values are per cent of control; conditions: UO-31, 48 h
[12] = system: CAKI-1; experiment: Growth inhibition of human CAKI-1 cells after 48 hrs by SRB assay; type: functional; conditions: CAKI-1, 48 h
In short: as §1

[13] = Growth inhibition of human OVCAR4 cells after 48 hrs by SRB assay; type: functional; conditions: OVCAR-4, 48 h
In short: as §1

[14] = Growth inhibition of human HOP92 cells after 48 hrs by SRB assay; type: functional; conditions: HOP-92, 48 h
In short: as §1

[15] = system: NCI-H322M; experiment: Growth inhibition of human NCI-H322M cells after 48 hrs by SRB assay; type: functional
In short: as §1

[16] = system: SR; experiment: Growth inhibition of human SR cells after 48 hrs by SRB assay; type: functional
In short: as §2

[17] = system: ACHN; experiment: Growth inhibition of human ACHN cells after 48 hrs by SRB assay; type: functional
In short: as §1

[18] = Growth inhibition of human Hs 578T cells after 48 hrs by SRB assay; type: functional
In short: as §1

[19] = system: A549; experiment: Growth inhibition of human A549/ATCC cells at 10 uM after 48 hrs by SRB assay; values are per cent of control; conditions: A549, 48 h
[20] = system: Trypanosoma brucei brucei; experiment: Antitrypanosomal activity against bloodstream form of Trypanosoma brucei brucei strain 90-13 assessed as inhibition of parasite growth at 1 ug/ml after 72 hrs by resazurin reduction test; type: functional; conditions: strain 90-13, 72 h
In short: as §3

[21] = system: TK-10; experiment: Growth inhibition of human TK10 cells after 48 hrs by SRB assay; type: functional; conditions: TK-10, 48 h
In short: as §2

[22] = system: OVCAR-3; experiment: Growth inhibition of human OVCAR3 cells after 48 hrs by SRB assay; type: functional; conditions: OVCAR-3, 48 h
In short: as §1

[23] = system: CAKI-1; experiment: Growth inhibition of human CAKI-1 cells at 10 uM after 48 hrs by SRB assay; values are per cent of control; conditions: CAKI-1, 48 h

With `COc1ccc2cc(C(=O)Nc3nc(-c4ccccc4)cs3)sc(=O)c2c1OC` the growth percent at 10 µM [1] was -43.8%, the GI50 [2] was 1950 nM and the TGI ([2]; read-out: pTGI (converted)) was 8320 nM. For the same compound, the growth percent at 10 µM [3] was -67%, the GI50 [4] was 1780 nM and the TGI ([4]; read-out: pTGI (converted)) was 3630 nM. For the same compound, the LD50 [5] was 515 mg/kg, the GI50 [6] was 1950 nM and the TGI ([6]; read-out: pTGI (converted)) was 3090 nM. The GI50 [7] was 1580 nM, the TGI ([7]; read-out: pTGI (converted)) was 3550 nM and the growth percent at 10 µM [8] was -48%. The inhibition at 10 µg/mL [9] was 11.3%, the GI50 [10] was 2000 nM and the TGI ([10]; read-out: pTGI (converted)) was 4470 nM. It also gave a growth percent at 10 µM [11] of -65.5%, a GI50 [12] of 240 nM and a TGI ([12]; read-out: pTGI (converted)) of 1780 nM. It also gave a GI50 [13] of 1860 nM, a GI50 [14] of 1290 nM and a TGI ([14]; read-out: pTGI (converted)) of 3160 nM. For the same compound, the GI50 ([15]; read-out: GI50) was 1280 nM, the GI50 ([15]; read-out: pGI50 (converted)) was 1290 nM and the TGI ([15]; read-out: pTGI (converted)) was 5620 nM. For the same compound, the GI50 [16] was 2750 nM, the TGI ([16]; read-out: pTGI (converted)) was > 100000 nM and the GI50 [17] was 2040 nM. The TGI ([17]; read-out: pTGI (converted)) was > 100000 nM, the GI50 [18] was 2630 nM and the TGI ([18]; read-out: pTGI (converted)) was 4370 nM. The growth percent at 10 µM [19] was -50.8%, the inhibition at 1 µg/mL [20] was 28.6% and the GI50 [21] was 2090 nM. It also gave a TGI ([21]; read-out: pTGI (converted)) of 3800 nM, a GI50 [22] of 1910 nM and a TGI ([22]; read-out: pTGI (converted)) of 3720 nM. The growth percent at 10 µM [23] was -70.8%.

From ChEMBL document CHEMBL3124905, “Isothiocoumarin-3-carboxylic acid derivatives: synthesis, anticancer and antitrypanosomal activity evaluation” (Eur J Med Chem, 2014)
